Experiments:
[1] = tested on: lamin A processing in staurosporine-treated Jurkat T cells; experiment: western blot of lamin A processing upon inhibitor treatment; format: cell-based, human; settings: inhibitor 5 or 25 μM, 2 h preincubation, staurosporine 5 μM, 4 h
Procedure, shortened: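 Low-passage Jurkat T cells (100000 per 0.5 mL) were pretreated 2 h with inhibitor (5 or 25 μM, 1% DMSO; control 1% DMSO), then given staurosporine 5 μM for 4 or 8 h. Lysates were boiled in SDS/DTT and run on 4–12% Bis-Tris SDS–PAGE, then nitrocellulose, blocked with 2% BSA/TBS-T. Primary antibodies (caspase 3, PARP, caspase 6, lamin A/C; 1:1000, overnight 4 °C) were followed by fluorescent secondaries. Bands were quantified from 700/800 nm scans.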

caspase 6 [2] = molecular target: T1, caspase 6 (Homo sapiens, UniProt P55212); experiment: kinetic of AIE substrates; format: biochemical; settings: caspases 3 and 6 at 10 nM or 50 nM, ex 312/em 450 nm, 30 min
T1 sequence (P55212 24-179 limits assumed): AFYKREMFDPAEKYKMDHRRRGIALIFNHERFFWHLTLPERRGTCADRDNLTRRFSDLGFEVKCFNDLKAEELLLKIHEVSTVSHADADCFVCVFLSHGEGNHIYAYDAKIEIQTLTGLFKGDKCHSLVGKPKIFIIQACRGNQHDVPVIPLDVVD
T1 sequence (P55212 194-293 limits assumed): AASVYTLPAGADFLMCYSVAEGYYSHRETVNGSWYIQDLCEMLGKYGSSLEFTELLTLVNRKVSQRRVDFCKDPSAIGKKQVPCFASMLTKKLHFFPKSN
Procedure, shortened: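 Recombinant human caspases 3 and 6 were active-site titrated with zVAD-fmk and used at 10 or 50 nM. Buffer: 10% w/v sucrose, 20 mM PIPES, 10 mM NaCl, 1 mM EDTA, 10 mM DTT, pH 7.2–7.4. Enzyme was preincubated 15 min, then added to AIE substrates from DMSO at varied final concentrations, 37 °C. Relative hydrolysis rate came from the linear fluorescence segment. At least three replicates, mean ± SD.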

caspase 6 [3] = molecular target: T1, caspase 6; experiment: kobs/I inhibition parameter of AOMK inhibitors; format: biochemical; settings: substrate Ac-VEID-ACC 100 μM, 37 °C
Procedure, shortened: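 Recombinant human caspase 6 was active-site titrated with zVAD-fmk and preactivated 15 min at 37 °C in sucrose/PIPES/NaCl/EDTA/DTT buffer, pH 7.2–7.4. Serial inhibitor dilutions with substrate were pre-equilibrated 15 min at 37 °C, then enzyme was added. ACC fluorescence (ex 355/em 460 nm) was read for 30 min from start under pseudo-first-order conditions. Second-order kobs/I: at least three independent runs, mean ± SD.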

caspase 9 = molecular target: T2, caspase 9 (Homo sapiens, UniProt P55211); experiment: kobs/I inhibition parameter of AOMK inhibitors; format: biochemical; settings: substrate Ac-LEHD-ACC 100 μM, 37 °C
T2 sequence (P55211 1-315 limits assumed): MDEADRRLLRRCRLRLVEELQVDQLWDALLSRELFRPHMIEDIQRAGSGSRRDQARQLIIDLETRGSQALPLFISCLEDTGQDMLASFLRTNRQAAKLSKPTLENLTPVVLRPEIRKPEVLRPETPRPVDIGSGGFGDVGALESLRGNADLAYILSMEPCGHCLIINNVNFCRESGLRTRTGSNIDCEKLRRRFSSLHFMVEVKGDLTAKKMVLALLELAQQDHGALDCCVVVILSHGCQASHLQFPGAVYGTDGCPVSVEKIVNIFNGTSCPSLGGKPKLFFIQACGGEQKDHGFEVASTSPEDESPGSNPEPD
T2 sequence (P55211 331-416 limits assumed): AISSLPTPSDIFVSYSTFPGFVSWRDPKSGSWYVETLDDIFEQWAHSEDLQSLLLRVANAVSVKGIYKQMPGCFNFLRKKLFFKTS
Procedure, shortened: (§1)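 Recombinant human caspases 8, 9 or 10 were active-site titrated with zVAD-fmk and preactivated 15 min at 37 °C. Buffer: sucrose/PIPES/NaCl/EDTA/DTT, pH 7.2–7.4, plus 0.75 M sodium citrate to dimerise. Inhibitor dilutions were mixed with substrate and held 15 min at 37 °C before enzyme addition. Fluorescence (ex 355/em 460 nm) was followed 30 min; pseudo-first-order kobs/I from ≥3 experiments, mean ± SD.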

[4] = tested on: lamin A processing in staurosporine-treated Jurkat T cells; experiment: mass cytometry, anti-lamin A; format: cell-based, human; settings: inhibitor 5 or 25 μM, 2 h preincubation, staurosporine 5 μM, 4 h
Procedure, shortened: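 Jurkat T cells (1,000,000 per 0.5 mL) were pretreated 2 h with inhibitor (5 or 25 μM), then given staurosporine 5 μM for 4 h. Cells were fixed in 4% PFA (20 min, 4 °C), Perm-S permeabilised and stained 2 h RT with metal-tagged antibodies (lamin A 142Nd, cleaved PARP 143Nd, caspase 6 159Tb, cleaved caspase 3 172Yb). Ir191/193 DNA stain followed; CyTOF acquisition within 12 h.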

caspase 8 = caspase 8 (Homo sapiens, UniProt Q14790); experiment: kobs/I inhibition parameter of AOMK inhibitors; format: biochemical; settings: substrate Ac-LEHD-ACC 100 μM, 37 °C
Chain of caspase 8 (Q14790 217-374 limits assumed): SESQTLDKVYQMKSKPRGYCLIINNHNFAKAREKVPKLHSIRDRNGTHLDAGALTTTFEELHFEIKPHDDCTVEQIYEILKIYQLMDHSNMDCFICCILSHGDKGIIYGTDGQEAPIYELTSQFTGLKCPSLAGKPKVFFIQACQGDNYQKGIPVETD
Chain of caspase 8 (Q14790 385-479 limits assumed): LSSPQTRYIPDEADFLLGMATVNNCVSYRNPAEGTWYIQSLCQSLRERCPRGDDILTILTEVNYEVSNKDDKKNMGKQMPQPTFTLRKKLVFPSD
Procedure, shortened: as §1

caspase 10 = molecular target: T3, caspase 10 (Homo sapiens, UniProt Q92851); experiment: kobs/I inhibition parameter of AOMK inhibitors; format: biochemical; settings: substrate Ac-LEHD-ACC 100 μM, 37 °C
T3 sequence (Q92851 220-415 limits assumed): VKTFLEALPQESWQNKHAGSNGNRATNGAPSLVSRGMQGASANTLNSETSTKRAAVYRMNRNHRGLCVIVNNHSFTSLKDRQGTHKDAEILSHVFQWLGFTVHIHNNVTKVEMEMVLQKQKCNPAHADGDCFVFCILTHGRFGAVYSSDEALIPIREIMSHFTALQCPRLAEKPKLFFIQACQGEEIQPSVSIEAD
T3 sequence (Q92851 416-521 limits assumed): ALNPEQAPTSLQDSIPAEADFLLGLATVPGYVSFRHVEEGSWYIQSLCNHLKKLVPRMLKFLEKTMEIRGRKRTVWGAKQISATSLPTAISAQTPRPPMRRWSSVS
Procedure, shortened: as §1

Row | Substance | prevention of lamin A cleavage (western blot) [1] | selectivity for caspase 6 over caspase 3 (AIE substrate hydrolysis) (caspase 6 [2]) | potency toward caspase 6 (kobs/I, in words) (caspase 6 [3]) | inhibition of apical caspase 9 (in words) (caspase 9) | effect on lamin A processing (mass cytometry) [4] | inhibition of apical caspase 8 (in words) (caspase 8) | inhibition of apical caspase 10 (in words) (caspase 10)
1 | Ac-EVEID-AOMK | only partially effective in preventing lamin A cleavage |  |  |  |  |  | 
2 | Ac-EVEID-K(T PE )-NH2 [Ac-EVEID-K-TPE] |  | very high selectivity over caspase 3 |  |  |  |  | 
3 | Ac-EVEhFD-AOMK | only partially effective in preventing lamin A cleavage |  | most potent inhibitors of caspase 6 |  |  |  | 
4 | Ac-hFVEID-AOMK | largely prevent lamin A |  | most potent inhibitors of caspase 6 | poor inhibitor | efficiently block lamin A processing | poor inhibitor | poor inhibitor

Source: PMC9977399 (Chemical Science, 2023)
